High-throughput results deposited in PubChem BioAssay by several laboratories.
Sampled rows, rich in hits. Any-hit rate of the full collection: about 1.6%.
PG9 binder = binders of HIV-1 gp120 antibody PG9, primary screen, biochemical, TR-FRET. TR-FRET gp120-PG9 antibody binding. inhibition, % at 6.7 µM. hit rate 0.43% among 360,000; in the data active means inhibition above about 8.5%
NR1D1 modulator = modulators of Rev-erb alpha DNA binding, primary screen, biochemical, FITC-DNA, fluorescence polarization, uHTS; Nuclear receptor subfamily 1 group D member 1 (Homo sapiens), P20393; Rev-erbα–FITC-DNA binding, 90 min; activity, % at 10 µM; hit rate 0.79% among 370,000; AID 1259318, 2017;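 active means activity above about 14%, limit read from the data; passing the limit was not always enough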;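 further: 0% = DMSO wells with 35 nM protein and 100% = DMSO wells with 750 nM protein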
NR2E3 ag-1 = NR2E3 agonists in two-hybrid cells, primary screen, cell-based, luminescence, CHO-S, Gal4-NCOR/VP16-NR2E3; Photoreceptor-specific nuclear receptor (Homo sapiens), Q9Y5X4; luciferase; inhibition of corepressor binding, % at 3.98 µM; hit rate 0.35% among 360,000; AID 602229, 2012;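 active means inhibition above the mean of all tested compounds plus 3 SD, cut at about 70% in these data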;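 further: 0% = DMSO with NR2E3 transfected cells and 100% = cells lacking NR2E3 construct; higher means lower luciferase signal from less NR2E3 corepressor binding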
VLA-4 inh = inhibition in human VLA-4 binding assay, primary screen, VLA-4 allosteric modulator project, MLPCN library, flow cytometry, VLA-4 expressing cells. Integrin alpha-4 (Homo sapiens), P13612. ligand binding flow cytometry. inhibition, % (about 7 µM as worked out from the volumes in the protocol). hit rate 0.2% among 330,000; in the data active means inhibition above about 50%
NR2E3 ag-2 = inhibitors of NR2E3-RetCOR corepressor binding, primary screen, NR2E3 agonist project, biochemical, TR-FRET, GST-NR2E3, biotin-RetCOR; hit rate 0.12% among 320,000; Photoreceptor-specific nuclear receptor (Homo sapiens), Q9Y5X4; inhibition of corepressor binding, % at 4.78 µM; 1536-well;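 active means percent inhibition above the cutoff of mean plus 3 SD of all tested compounds, set per screening campaign, cut at about 20% in these data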;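 further: 0% = DMSO wells and 100% = biotin wells as full block of FRET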
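Test system: GST-NR2E3 and biotin-RetCOR proteins | Quantity: 1.35 nM GST-tagged NR2E3 final | Medium: Tris pH 7.5 | Also added: 7 nM biotin-RetCOR | Dosing: Compound at 4.8 µM, single dose | Timing: 5 h at 4 °C | Detection: Time-resolved FRET | Read-out basis: Percent inhibition | Benchmarks: Biotin wells as high control, 0.6% DMSO wells as low control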
VLA-4 mod pick = retest of VLA-4 allosteric modulators, confirmation, cell-based, cherry-picked plates, U937, HUTS-21 LIBS antibody. shares compounds with VLA-4 inh. U937 cells, HUTS-21 LIBS mAb binding, flow cytometry; LDV ligand present at threefold Kd. inhibition, % at 6.7 µM. hit rate 2% among 1,300. AID 2813, 2010; in the data active means inhibition above about 40%;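 further: 0% = ligand without compound and 100% = no ligand background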
Starred values were filed as active, the others as inactive; nt = no result given; ! = not active in a repeat.

SMILES	PG9 binder	NR1D1 modulator	NR2E3 ag-1	VLA-4 inh	NR2E3 ag-2	VLA-4 mod pick
Nc1ncnc2c1ncn2[C@@H]1O[C@H](CO)[C@@H](O)[C@@H]1O	-3	-3	30	-23	1	2
CN1C(=O)Cc2cc(S(=O)(=O)Nc3ccc(N4CCOCC4)cc3)ccc21	1	0	-20	11	-2	4
CCCC[C@@H]1CNC(=O)C(=O)N1CCCc1cc(OC)c(OC)c(OC)c1	0	-2	12	58*	4	-1
Cc1ccc(C)c(N2CCN(C(=O)c3ccc(Cl)c(NC4=NC5CS(=O)(=O)CC5S4)c3)CC2)c1 (centres undefined)	-1	2	-15	-4	0	0
CC(=O)Oc1ccc(N2C(=O)C3C4C=CC(CO)(O4)C3C2=O)cc1 (centres undefined)	-1	5	4	-7	1	nt
Cc1c(NC(=O)COc2ncnc3c(Cl)cc(Cl)cc23)c(=O)n(-c2ccccc2)n1C	2	-7	-15	5	0	3
Cc1c(NC(=O)CN2CCN(C(=O)c3ccco3)CC2)c(=O)n(-c2ccccc2)n1C	-1	-2	0	-3	1	2
Cc1cc(Oc2ccccc2)nc(SCC(=O)Nc2ccccc2)n1	-1	0	-13	70*	1	6
COC(=O)[C@]12C[C@H](CC(=O)N3CCOCC3)C(=O)N(Cc3ccc4c(c3)OCO4)C1=C[C@H](COCc1ccccc1)O[C@@H]2C	-2	3	nt	nt	nt	nt
COc1cc(C2C(C(=O)c3ccco3)=C(O)C(=O)N2CCc2ccccc2)ccc1O (centres undefined)	-1	-2	-26	7	1	nt
CCOC(=O)C1=C(C(C)=O)C(c2cccnc2)C(C#N)=C(N)O1 (centres undefined)	-1	-8	-5	-1	-6	nt
O=C(Nc1ccc(Cl)c(Cl)c1)C1CCN(c2nnc(-n3cccc3)s2)CC1	nt	3	nt	nt	nt	nt
CC(C)N(Cc1nccn1C)C(=O)c1cc(COc2ccc(-n3cncn3)cc2)on1	-4	-3	-22	6	2	nt
COc1ccc(N2CCCN(CC(=O)Nc3ccc(Cl)c(Cl)c3)CC2)cc1	nt	3	nt	nt	nt	nt
CC(=O)c1cc(NC(=O)c2cccc(C(F)(F)F)c2)c(=O)oc1C	1	-6	-19	3	0	nt
COc1ccccc1NS(=O)(=O)c1ccc2oc(SCC(C)=O)nc2c1	-1	3	42	0	3	nt
COc1cccc2c1C(=O)c1c(O)c3c(c(O)c1C2=O)C[C@@](O)(C(=O)CO)C[C@@H]3OC1CC(N)C(O)C(C)O1 (some centres undefined)	-13	-13	-65	nt	nt	nt
CCOC(=O)c1c(C)[nH]c(C(=O)COC(=O)C2CC2C)c1C (centres undefined)	-3	-4	-123	-1	4	-2
Cc1ccc2nc(N3CCN(C=O)CC3)nc(-c3ccccc3)c2c1	-1	-3	-18	0	-3	nt
CN1C(=O)[C@@H]2[C@@H]3C[C@@H]([C@H]4ON=C(c5ccccc5OCC#N)[C@@H]34)[C@@H]2C1=O	0	-3	-34	3	5	nt
CN1[C@@H](Cc2ccccc2)COc2cccc(F)c2S1(=O)=O	nt	7	nt	nt	nt	nt
C[C@]12CCC(=O)C=C1CC[C@@H]1[C@@H]2[C@@H](O)C[C@@]2(C)[C@H]1CC[C@]2(O)C(=O)COC(=O)CCC(=O)O	3	6	18	53*!	3	4
COc1ccc2[nH]c(S(=O)Cc3ncc(C)c(OC)c3C)nc2c1 (centres undefined)	-1	-4	2	54*!	-1	-6
CCOC(=O)c1c(C)[nH]c(C(=O)COC(=O)c2ccncc2)c1C	-2	2	-11	4	-2	-5
CCCCCCCCCCCCCCCC(=O)OCC(O)[C@H]1OC(=O)C(O)=C1O (some centres undefined)	nt	0	nt	nt	nt	nt
CCOC(=O)c1sc2nc(C)nc(SCC(=O)N(C)C3CCS(=O)(=O)C3)c2c1C (centres undefined)	-1	-1	-12	42	3	-10
N#Cc1c(-c2c(Cl)cccc2Cl)noc1/C=C/Nc1ccc(C(=O)O)cc1	-3	2	20	42	6	-2
Cc1ccc(-c2nnc(Nc3ccccc3)c3ccccc23)cc1S(=O)(=O)NCC1CCCO1 (centres undefined)	3	1	27	24	-1	nt
